An excerpt weighted towards active compounds, which were near 1.8% of everything screened.
CHRM5 PAM – CHRM5 positive allosteric modulation | P08912 | CHO-K1 hM5, Fluo-8 calcium, ACh EC20 PAM; 0% = ACh EC20, 100% = ACh EC100 | activation, % at 3 µM | 0.3% of 360,000 active;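 active = activation above the run cutoff, the mean activation of all test compounds plus 3 SD, cut at about 18% in these data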
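system = human M5 receptor in CHO-K1 cells | compound = one concentration, 3 µM final (nominal) | schedule = Post-acetylcholine fluorescence recording 140 s | signal = Fluo-8 calcium dye fluorescence, kinetic read | benchmarks = low control EC20 acetylcholine (0%), high control EC100 acetylcholine (100%) | repeats = singlicate, one well per test compound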
CHRM4 antagonist – antagonists of human muscarinic M4 receptor (CHRM4) | CHO-hM4 cells, ACh EC80, Fluo-8 calcium fluorescence | inhibition, % at 3 µM | 0.73% of 360,000 active;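 active = inhibition above its plate's cutoff, the mean inhibition of sample wells plus 3 SD, cut at about 27% in these data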;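 also: 0% = acetylcholine EC80 with DMSO and 100% = DMSO without agonist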
Target sequence (P08173 whole entry, looked up): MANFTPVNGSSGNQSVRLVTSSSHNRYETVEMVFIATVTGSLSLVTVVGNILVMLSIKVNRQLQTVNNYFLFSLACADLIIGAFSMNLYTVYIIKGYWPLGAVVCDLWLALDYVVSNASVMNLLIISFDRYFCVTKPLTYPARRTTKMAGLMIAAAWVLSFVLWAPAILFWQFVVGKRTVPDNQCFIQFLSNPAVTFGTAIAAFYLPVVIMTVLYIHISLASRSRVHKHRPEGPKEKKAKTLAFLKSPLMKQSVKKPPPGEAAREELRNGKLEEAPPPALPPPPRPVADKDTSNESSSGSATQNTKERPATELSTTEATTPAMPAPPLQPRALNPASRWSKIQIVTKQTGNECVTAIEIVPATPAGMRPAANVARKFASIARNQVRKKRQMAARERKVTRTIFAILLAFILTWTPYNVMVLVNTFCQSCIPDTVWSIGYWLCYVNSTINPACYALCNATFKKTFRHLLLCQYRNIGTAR
CHRM4 agonist – CHRM4 agonism in calcium assay | activation, % at 3 µM | AID 624127 | 0.14% of 360,000 active | CHO-K1 hM4/Gqi5, Fluo-8 calcium fluorescence; vehicle 0%, full acetylcholine response 100% | P08173;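 active = activation above the run mean over all test wells plus 3 SD, cut at about 32% in these data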;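 also: peak over basal fluorescence ratio per well then scaled between controls; 0% = DMSO wells and 100% = acetylcholine at EC100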
M5 ag – CHRM5 agonism in calcium assay. P08912. activation, % at 3 µM. CHO-K1 hM5 cells, Fluo-8 calcium fluorescence; 0% DMSO wells, 100% maximal acetylcholine response. 0.19% of 360,000 active;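 active = activation above the run's mean over test compounds plus 3 SD, cut at about 23% in these data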;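 also: signal is peak over basal fluorescence ratio across the kinetic read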
CHRM4 PAM – potentiates acetylcholine response at human M4 receptor. P08173. CHO-K1 hM4/Gqi5, Fluo-8 calcium fluorescence, ACh EC20; 0% = ACh EC20, 100% = maximal ACh. activation, % at 3 µM. 0.4% of 360,000 active;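 active = activation above its plate's cutoff, the mean activation of sample wells plus 3 SD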
CHRM5 antagonist – antagonists of human muscarinic M5 receptor (CHRM5); CHO-hM5 cells, Fluo-8 calcium fluorescence, ACh EC80; 0.59% of 360,000 active; inhibition, % at 3 µM; P08912;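 active = inhibition above a per-plate cutoff, the mean of that plate's test compounds plus 3 SD, cut at about 27% in these data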;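 also: 0% = acetylcholine EC80 with DMSO and 100% = DMSO without agonist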
* marks the source's active call; other numbers are inactive results.

SMILES	CHRM5 PAM	CHRM4 antagonist	CHRM4 agonist	M5 ag	CHRM4 PAM	CHRM5 antagonist
Cc1cc(C)cc(N(CCC(=O)Nc2nnc(C3CC3)s2)S(=O)(=O)c2ccc(Cl)cc2)c1	2	1	0	1	21*	4
C=CCn1c(C)cc(C(=O)CSc2nc3ccccc3c(=O)[nH]2)c1C	-29	6	21	3	-12	22
O=C(Nc1nnc(-c2ccccc2Cl)o1)c1nc2ccccc2s1	-17	-6	111*	65*	-9	7
COc1ccc(-n2nnc3c(=O)n(CC(=O)N4CCCc5ccccc54)cnc32)cc1	-3	1	0	0	-2	2
CC1(C(=O)NS(=O)(=O)c2cccc(C#N)c2)CCN1C(=O)CC1CCCCC1 (stereo not given)	1	-4	0	1	0	4
CN(C)S(=O)(=O)c1ccc(C(=O)NN2C(=O)NC3(CCCCC3)C2=O)cc1	0	8	1	3	0	7
CN(C)C(C)(C)C#CCCCCC#CC(C)(C)N(C)C	0	12	1	-1	3	7
Cc1cccc(C)c1NC(=O)C1(C)CSCC(=O)N1CC(F)(F)F (stereo not given)	1	2	2	0	21	-2
CCN1C(=C(C#N)C#N)C=Cc2cc(C)ccc21	1	5	1	-6	1	-1
CCN(CC)C1=CC2=CC(=C(C#N)C#N)CCC2CC1 (stereo not given)	-23	42*	210*	384*	-21	61*
Cc1ccc(CN2CCC(=O)N2)cc1	-2	4	1	-3	10	5
CCCCCCCCN1C(=O)[C@H](CC(=O)NCCCC)C[C@@]2(C(=O)OC)CC(C)(C)CC=C12	-2	-1	5	-2	-8	-14
CCNC(=O)C1(c2ccccc2)CCCC1	5	4	1	1	9	-1
O=[N+]([O-])c1ccc2cn(C3OC(CO)C(O)C3O)nc2c1 (stereo not given)	-4	-10	1	-1	8	3
Cc1cccc(C)c1NC(=O)C1(C)CN(S(C)(=O)=O)CC(=O)N1CC(F)(F)F (stereo not given)	-3	3	2	0	8	4
O=c1[nH]c(C2CCN(S(=O)(=O)c3ccc4c(c3)OCCO4)CC2)nc2c1nnn2Cc1ccc(F)cc1	-1	48*	0	-1	-19	14
O=C(C1CCCO1)N1CCN(C(c2ccccc2)c2ccccc2)CC1 (stereo not given)	-1	2	0	-7	-7	-4
Cc1cccc(C)c1NC(=O)C(C1CC1)n1c(-c2ccc(=O)[nH]c2)nc2ccccc21 (stereo not given)	21*	-7	1	1	6	-21
O=[N+]([O-])c1ccc2c(c1)nnn2-c1ccccc1	0	0	1	-5	-1	9
CCOC(=O)c1ccc(NC(=S)NCC(O)c2ccccc2)cc1 (stereo not given)	-20	14	23	8	-18	38*
Cc1cc(C)c2nc3nc(C)c(C)cc3c(N)c2c1	2	-1	1	-3	1	-5
CSc1ccccc1NC(=O)CN1CCCCC1C (stereo not given)	-17	10	-1	-7	-1	35*
COc1cc(OC)nc(C(NC(=O)C2CCN(Cc3c[nH]c4ccccc34)CC2)c2ccc(Cl)cc2)n1 (stereo not given)	0	18	13	0	-9	7
CCSc1nnc(NC(=O)NC(CC)(C(F)(F)F)C(F)(F)F)s1	-21	8	9	3	-9	31*
COc1ccc(N/C(N)=N/c2nc(C)cc(C)n2)cc1	-7	14	7	0	-10	3
SMILES	CHRM5 PAM	CHRM4 antagonist	CHRM4 agonist	M5 ag	CHRM4 PAM	CHRM5 antagonist
COc1ccc(NC(=O)C2CCN(C(=O)c3cccs3)CC2)cc1OC	0	-6	0	-6	3	4
O=C(CCC1CCCN(C2C3CC4CC(C3)CC2C4)C1)NCc1ccc(F)c(F)c1 (stereo not given)	0	41*	0	-16	-20	10
C/C(=N\NC(=O)c1nn(C)c(C)c1Br)c1ccc(NC(=O)c2ccccc2F)cc1	-1	-5	1	-2	7	-4
COc1cccc(CN(C)C(=O)c2cc(-c3ccc(OC)c(OC)c3)nc3ccccc23)c1	-13	30*	12	-3	-8	28*
O=C(CCCN1CCOCC1)c1ccc2c(c1)OCCO2	-2	-4	2	0	5	8
CCOC(=O)C(NC(=O)c1ccccc1)(OCC1(CC)COC1)C(F)(F)F (stereo not given)	-1	-3	0	-2	-5	-1
O=C1C(Nc2ccc(O)cc2)=C/C(=N/S(=O)(=O)c2cccs2)c2ccccc21	2	7	9	-7	-10	35*
COc1ccc2c(c1)C(=O)N1[C@H]3c4cc(C)ccc4OC[C@@H]3[C@H](c3ccccc3)[C@]1(C)C(=O)N2	-23	34*	-1	-3	-10	18
COc1ccccc1C(CNC(=O)c1cccc(NS(=O)(=O)c2ccc(C)c(F)c2)c1)N(C)C (stereo not given)	-35	3	0	-8	-7	66*
CCCCCC[N+](C)(C)CCSSCC[N+](C)(C)CCCCCC	2	-5	0	-5	4	9
O=C(CCN1C(=O)NC2(CCCC2)C1=O)Nc1ccc(-c2nc3ccccc3s2)cc1	-41	27*	28	3	-13	26
COc1cccc(NC(=O)Nc2cc(C(=O)O)ccc2N2CC3CC(C2)c2cccc(=O)n2C3)c1 (stereo not given)	0	-1	13	-1	-2	8
CN(C)S(=O)(=O)c1cccc(-c2nnc(SCC(=O)NCCCCCC(=O)O)n2-c2ccc(F)cc2)c1	-5	-6	4	-6	25*	-1
CCCCCCCCCCOC(=O)Cn1c(COc2ccc(Cl)cc2)[n+](C)c2ccccc21	-15	18	6	-8	-13	21
CC(=O)Nc1ccc(NC(=O)C(C)OC(=O)c2ccc3c(c2)OCCO3)cc1 (stereo not given)	4	-8	1	-4	32*	3
O=C(Nc1cccnc1)Nc1cc(Cl)cc(Cl)c1	-18	15	17	8	-15	30*
CCN(CC)CCC#CC1(O)c2ccccc2-c2ccccc21	-33	73*	0	-22	-16	87*
Cc1ccc(C2CC(=O)c3cnc(NC(=O)c4ccco4)nc3C2)cc1 (stereo not given)	22*	-14	3	-1	15*	0
